ChEMBL document CHEMBL4138242, “Synthesis and antibacterial evaluation of novel cationic chalcone derivatives possessing broad spectrum antibacterial activity” (Eur J Med Chem, 2018)
The source made the active and inactive calls. The calls are words filed in the database; no cut-off is given here.

Tested on: Salmonella enterica
Assay: Antibacterial activity against Salmonella enterica ATCC 13076 after 16 to 20 hrs by broth microdilution method
Assay type: functional
Conditions: not given
Summary of the method: (§1)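 Broth microdilution per CLSI. Bacteria grown 4-6 h (about 10⁸ CFU/mL), then diluted to about 10⁶ CFU/mL. Medium: Mueller-Hinton broth, except Luria-Bertani broth for E. coli. Compounds in sterile water, twofold series 256-0.5 µg/mL, mixed 1:1 with inoculum, 37 °C for 16-20 h. MIC is the lowest concentration without visible growth. Duplicate wells; experiment repeated at least twice.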
In the case of `CCCCCCCC[N+](C)(C)CC(=O)Nc1ccc(C(=O)/C=C/c2ccccc2C(F)(F)F)cc1.[Cl-]`, the MIC was 16 µg/mL.

Tested on: Escherichia coli
Assay: Antibacterial activity against drug-resistant NDM1 producing Escherichia coli clinical isolate SM-15-84 after 16 to 20 hrs by broth microdilution method
Assay type: functional
Conditions: not given
Summary of the method: (§2)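 CLSI broth microdilution in Mueller-Hinton broth. A 4-6 h culture was diluted to about 10⁶ CFU/mL and mixed 1:1 with compound dilutions prepared at 256 to 0.5 µg/mL from aqueous stocks. Plates were incubated at 37 °C for 16-20 h and read visually for MIC. Each concentration was run in duplicate, and the experiment was repeated at least twice. Vancomycin and meropenem were comparators.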
`CCCCCCCC[N+](C)(C)CC(=O)Nc1ccc(C(=O)/C=C/c2ccccc2C(F)(F)F)cc1.[Cl-]` gave an MIC of 128 µg/mL.

Tested on: Staphylococcus aureus
Assay: Antibacterial activity against Staphylococcus aureus ATCC 29213 after 16 to 20 hrs by broth microdilution method
Assay type: functional
Conditions: not given
Summary of the method: as §1
`CCCCCCCC[N+](C)(C)CC(=O)Nc1ccc(C(=O)/C=C/c2ccccc2C(F)(F)F)cc1.[Cl-]` showed an MIC of 2 µg/mL.

Tested on: Escherichia coli
Assay: Antibacterial activity against drug-resistant NDM1 producing Escherichia coli clinical isolate EA-14-61 after 16 to 20 hrs by broth microdilution method
Assay type: functional
Conditions: not given
Summary of the method: as §2
`CCCCCCCC[N+](C)(C)CC(=O)Nc1ccc(C(=O)/C=C/c2ccccc2C(F)(F)F)cc1.[Cl-]` showed an MIC of 8 µg/mL.

Tested on: Escherichia coli
Assay: Antibacterial activity against drug-resistant NDM1 producing Escherichia coli clinical isolate Ecl-14-59 after 16 to 20 hrs by broth microdilution method
Assay type: functional
Conditions: not given
Summary of the method: as §2
With `CCCCCCCC[N+](C)(C)CC(=O)Nc1ccc(C(=O)/C=C/c2ccccc2C(F)(F)F)cc1.[Cl-]` the MIC was 8 µg/mL.

Tested on: Staphylococcus aureus
Assay: Antibacterial activity against methicillin-resistant Staphylococcus aureus clinical isolate 1-may after 16 to 20 hrs by broth microdilution method
Assay type: functional
Conditions: not given
Summary of the method: as §2
Work on `CCCCCCCC[N+](C)(C)CC(=O)Nc1ccc(C(=O)/C=C/c2ccccc2C(F)(F)F)cc1.[Cl-]` yielded an MIC of 0.5 µg/mL.

Tested on: Klebsiella pneumoniae
Assay: Antibacterial activity against drug-resistant carbapenemase producing Klebsiella pneumoniae clinical isolate EC-13-23 after 16 to 20 hrs by broth microdilution method
Assay type: functional
Conditions: not given
Summary of the method: as §2
Work on `CCCCCCCC[N+](C)(C)CC(=O)Nc1ccc(C(=O)/C=C/c2ccccc2C(F)(F)F)cc1.[Cl-]` yielded an MIC of 4 µg/mL.

Tested on: Escherichia coli
Assay: Antibacterial activity against drug-resistant NDM1 producing Escherichia coli clinical isolate Ecl-13-62 after 16 to 20 hrs by broth microdilution method
Assay type: functional
Conditions: not given
Summary of the method: as §2
Compound `CCCCCCCC[N+](C)(C)CC(=O)Nc1ccc(C(=O)/C=C/c2ccccc2C(F)(F)F)cc1.[Cl-]` has an MIC of 8 µg/mL.

Tested on: Staphylococcus aureus
Assay: Antibacterial activity against methicillin-resistant Staphylococcus aureus clinical isolate 0831010 after 16 to 20 hrs by broth microdilution method
Assay type: functional
Conditions: not given
Summary of the method: as §2
For `CCCCCCCC[N+](C)(C)CC(=O)Nc1ccc(C(=O)/C=C/c2ccccc2C(F)(F)F)cc1.[Cl-]`, the MIC was 0.5 µg/mL.

Tested on: Klebsiella pneumoniae
Assay: Antibacterial activity against drug-resistant carbapenemase producing Klebsiella pneumoniae clinical isolate KP-13-45 after 16 to 20 hrs by broth microdilution method
Assay type: functional
Conditions: not given
Summary of the method: as §2
Compound `CCCCCCCC[N+](C)(C)CC(=O)Nc1ccc(C(=O)/C=C/c2ccccc2C(F)(F)F)cc1.[Cl-]` has an MIC of 8 µg/mL.

Tested on: Escherichia coli
Assay: Antibacterial activity against drug-resistant NDM1 producing Escherichia coli clinical isolate Ecl-14-56 after 16 to 20 hrs by broth microdilution method
Assay type: functional
Conditions: not given
Summary of the method: as §2
`CCCCCCCC[N+](C)(C)CC(=O)Nc1ccc(C(=O)/C=C/c2ccccc2C(F)(F)F)cc1.[Cl-]` showed an MIC of 4 µg/mL.

Tested on: Klebsiella pneumoniae
Assay: Antibacterial activity against drug-resistant carbapenemase producing Klebsiella pneumoniae clinical isolate KP-14-4 after 16 to 20 hrs by broth microdilution method
Assay type: functional
Conditions: not given
Summary of the method: as §2
Compound `CCCCCCCC[N+](C)(C)CC(=O)Nc1ccc(C(=O)/C=C/c2ccccc2C(F)(F)F)cc1.[Cl-]` has an MIC of 8 µg/mL.

Tested on: not listed separately
Assay: Hemolytic activity in sheep RBC after 1 hr
Assay type: ADME, cell-based, Ovis aries, Erythrocyte
Conditions: sheep red blood cells (erythrocytes)
Summary of the method: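 Sheep red blood cells (150 µL suspension) mixed with 50 µL of compound dilutions (5120-10 µg/mL), 1 h at 37 °C, then centrifuged. Supernatant read at 540 nm. Percent hemolysis calculated relative to RBC-only control (0%) and 0.1% Triton X-100 (100%).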
With `CCCCCCCC[N+](C)(C)CC(=O)Nc1ccc(C(=O)/C=C/c2ccccc2C(F)(F)F)cc1.[Cl-]` the HC50 at 1 h was 136 µg/mL.

Tested on: Staphylococcus aureus
Assay: Induction of cytoplasmic membrane depolarization in Staphylococcus aureus ATCC 29213 at 10 to 20 ug/ml measured every 2 mins for 12 mins by DiSC35 dye-based fluorescence assay
Assay type: functional, organism-based
Conditions: not given
Summary of the method: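 Mid-log cells (~10⁸ CFU/mL) were suspended in PBS (S. aureus) or HEPES/glucose/KCl with EDTA (E. coli). They were preloaded with DiSC3(5) for 30 min (S. aureus) or 40 min (E. coli), and baseline fluorescence was read for 8 min. Compound was added to 20 µg/mL final, and fluorescence (ex 622/em 670 nm) was read every 2 min for 12 min. Water served as control.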
For `CCCCCCCC[N+](C)(C)CC(=O)Nc1ccc(C(=O)/C=C/c2ccccc2C(F)(F)F)cc1.[Cl-]`, the Activity was “Active”.

Tested on: Escherichia coli
Assay: Antibacterial activity against Escherichia coli ATCC 25922 after 16 to 20 hrs by broth microdilution method
Assay type: functional
Conditions: not given
Summary of the method: as §1
Compound `CCCCCCCC[N+](C)(C)CC(=O)Nc1ccc(C(=O)/C=C/c2ccccc2C(F)(F)F)cc1.[Cl-]` has an MIC of 8 µg/mL.

Tested on: Escherichia coli
Assay: Antibacterial activity against drug-resistant NDM1 producing Escherichia coli clinical isolate CF-15-61 after 16 to 20 hrs by broth microdilution method
Assay type: functional
Conditions: not given
Summary of the method: as §2
`CCCCCCCC[N+](C)(C)CC(=O)Nc1ccc(C(=O)/C=C/c2ccccc2C(F)(F)F)cc1.[Cl-]` gave an MIC of 4 µg/mL.

Tested on: Klebsiella pneumoniae
Assay: Antibacterial activity against drug-resistant carbapenemase producing Klebsiella pneumoniae clinical isolate KP-14-2 after 16 to 20 hrs by broth microdilution method
Assay type: functional
Conditions: not given
Summary of the method: as §2
`CCCCCCCC[N+](C)(C)CC(=O)Nc1ccc(C(=O)/C=C/c2ccccc2C(F)(F)F)cc1.[Cl-]` showed an MIC greater than 128 µg/mL.

Tested on: Klebsiella pneumoniae
Assay: Antibacterial activity against drug-resistant carbapenemase producing Klebsiella pneumoniae clinical isolate KP-13-54 after 16 to 20 hrs by broth microdilution method
Assay type: functional
Conditions: not given
Summary of the method: as §2
`CCCCCCCC[N+](C)(C)CC(=O)Nc1ccc(C(=O)/C=C/c2ccccc2C(F)(F)F)cc1.[Cl-]` gave an MIC of 4 µg/mL.

Tested on: Staphylococcus aureus
Assay: Antibacterial activity against methicillin-resistant Staphylococcus aureus clinical isolate 20130911034sau after 16 to 20 hrs by broth microdilution method
Assay type: functional
Conditions: not given
Summary of the method: as §2
`CCCCCCCC[N+](C)(C)CC(=O)Nc1ccc(C(=O)/C=C/c2ccccc2C(F)(F)F)cc1.[Cl-]` gave an MIC of 0.5 µg/mL.

Tested on: Escherichia coli
Assay: Antibacterial activity against drug-resistant NDM1 producing Escherichia coli clinical isolate KP-13-58 after 16 to 20 hrs by broth microdilution method
Assay type: functional
Conditions: not given
Summary of the method: as §2
With `CCCCCCCC[N+](C)(C)CC(=O)Nc1ccc(C(=O)/C=C/c2ccccc2C(F)(F)F)cc1.[Cl-]` the MIC was 1 µg/mL.

Tested on: Escherichia coli
Assay: Antibacterial activity against drug-resistant NDM1 producing Escherichia coli clinical isolate EC-14-54 after 16 to 20 hrs by broth microdilution method
Assay type: functional
Conditions: not given
Summary of the method: as §2
With `CCCCCCCC[N+](C)(C)CC(=O)Nc1ccc(C(=O)/C=C/c2ccccc2C(F)(F)F)cc1.[Cl-]` the MIC was 16 µg/mL.
